Laboratory results: PubChem BioAssay
Activity calls are given as the source filed them.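 Rule for the calls, unless noted: active = viability at or under a set limit in both replicates, limit being median viability minus 3 SD (cut at about 48% in these data, passing the limit was not always enough); inconclusive = at or under the limit in just one replicate; inactive = at or above the limit in both replicates.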

Experiments:
[1] = HUVEC growth inhibition – cell-based, human, primary screen (AID 575;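 active = viability at or below 30% in both replicate assays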;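 note: 100% = median of untreated cell wells with 0.1% DMSO on each plate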); conditions: HUVEC proliferation, CellTiter-Glo luminescence, 72 h; at 10 µM; stronger effect = lower value
Method in brief: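 Test system: HUVEC primary cells. Quantity: 1250 endothelial cells in each well. Dosing: single-point 10 µM, DMSO 0.1% final. Incubation: 72 h treatment at 37 °C. Measured by: CTG luminescence. Control set: DMSO cell controls and MePR drug controls. Plate: collagen-coated 384-well format.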

[2] = growth inhibitors of H69AR lung tumor, primary screen, human, duplicate replicates (AID 580); conditions: H69AR lung tumor cells viability, ATP luminescence, 72 h; at 10 µM; stronger effect = lower value;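 note: 100% = mean luminescence of untreated wells and 0% = no signal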
[3] = reversal of MRP1-mediated doxorubicin resistance, pilot screen, H69AR cells, doxorubicin co-treatment (AID 601;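 active = viability loss from added drug above about 55%, and viability with drug at most 40%, in both replicates, limit read from the data, passing the limit was not always enough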); conditions: CellTiter-Glo, 72 h, at 10 µM; for differential viability (reversal): stronger effect = higher value
[4] = 384-well plate pilot, post-Golgi transport modulator project, inhibition of yeast transport mutant growth (AID 636; in the data active = inhibition above about 31%); conditions: absorbance 615 nm, about 18 h, stronger effect = higher value
[5] = growth suppression of yeast trafficking mutant, preliminary HTS, modulators of trafficking downstream of Golgi apparatus project, 1536-format plate, OD 615 nm (AID 637; in the data active = inhibition above about 30%); conditions: yeast transport mutant growth, absorbance 615 nm, 18 h; stronger effect = higher value
[6] = H69AR cells + 2 uM doxorubicin, measured here: viability with 2 uM doxorubicin, stronger effect = lower value
[7] = H69AR cells, compound alone cytotoxicity

In the case of `CCS(=O)(=O)N1CCC(C(=O)NCc2cccs2)CC1`, the viability [1] is reported as 87.2% (inactive), the viability [2] is reported as 99.3% (inactive) and the differential viability (reversal) ([3]; H69AR cells + 2 uM doxorubicin) is reported as 9.73% (inactive). The viability [3, 6] was 89.6%, the viability [3, 7] was 99.3% and the inhibition [4] was -1.04% (inactive). For the same compound, the inhibition [5] was -3.02% (inactive).
In the case of `Cc1cc(C)n(Cc2nc3ccccc3n2C)n1`, the viability [1] is reported as 92.9% (inactive), the viability [2] is reported as 99% (inactive) and the differential viability (reversal) ([3]; H69AR cells + 2 uM doxorubicin) is reported as 8.18% (inactive). For the same compound, the viability [3, 6] was 90.9%, the viability [3, 7] was 99% and the inhibition [4] was 0.52% (inactive). For the same compound, the inhibition [5] was 4.92% (inactive).
With `O=C(c1ncn[nH]1)N1CCN(c2nc(-c3ccccc3)cs2)CC1` the viability [1] was 104% (inactive), the viability [2] was 94.5% (inactive) and the differential viability (reversal) ([3]; H69AR cells + 2 uM doxorubicin) was 3.58% (inactive). The viability [3, 6] was 90.9%, the viability [3, 7] was 94.5% and the inhibition [4] was -1.73% (inactive). The inhibition [5] was 9.68% (inactive).
For `Cc1ccc(NC(=O)COc2nc(C)cs2)cc1`, the viability [1] was 97.5% (inactive), the viability [2] was 91.5% (inactive) and the differential viability (reversal) ([3]; H69AR cells + 2 uM doxorubicin) was 3.88% (inactive). For the same compound, the viability [3, 6] was 87.6%, the viability [3, 7] was 91.5% and the inhibition [4] was -3.64% (inactive). For the same compound, the inhibition [5] was 2.7% (inactive).
In the case of `O=C(Nc1ccc(N2CCOCC2)cc1)C1CC1`, the viability [1] is reported as 109% (inactive), the viability [2] is reported as 97.1% (inactive) and the differential viability (reversal) ([3]; H69AR cells + 2 uM doxorubicin) is reported as 8.07% (inactive). For the same compound, the viability [3, 6] was 89%, the viability [3, 7] was 97.1% and the inhibition [4] was -5.33% (inactive). The inhibition [5] was 3.49% (inactive).
In the case of `COc1ccc(N2CCN(C(=O)CSc3ncnc4c3cnn4-c3ccccc3C)CC2)cc1`, the viability [1] is reported as 55.5% (inactive), the viability [2] is reported as 68.6% (inactive) and the differential viability (reversal) ([3]; H69AR cells + 2 uM doxorubicin) is reported as -7.28% (inactive). For the same compound, the viability [3, 6] was 75.8%, the viability [3, 7] was 68.6% and the inhibition [4] was 0.53% (inactive). The inhibition [5] was 16% (inactive).
With `O=C(CSc1nc2ccccc2o1)N1CCN(c2ccc(Cl)cc2)CC1` the viability [1] was 92.6% (inactive), the viability [2] was 87.4% (inactive) and the differential viability (reversal) ([3]; H69AR cells + 2 uM doxorubicin) was 1.47% (inactive). The viability [3, 6] was 85.9%, the viability [3, 7] was 87.4% and the inhibition [4] was -1.56% (inactive). The inhibition [5] was 6.35% (inactive).
For `O=C(Oc1ccccc1)c1cccc(COC(=O)c2cnccn2)c1`, the viability [1] was 84.9% (inactive), the viability [2] was 103% (inactive) and the differential viability (reversal) ([3]; H69AR cells + 2 uM doxorubicin) was 14.2% (inactive). The viability [3, 6] was 88.4%, the viability [3, 7] was 103% and the inhibition [4] was -6.13% (inactive). The inhibition [5] was 4.13% (inactive).
In the case of `Cc1c(N(C)C)nc2ccccc2c1N`, the viability [1] is reported as 83.8% (inactive), the viability [2] is reported as 84.4% (inactive) and the differential viability (reversal) ([3]; H69AR cells + 2 uM doxorubicin) is reported as -5.31% (inactive). For the same compound, the viability [3, 6] was 89.7%, the viability [3, 7] was 84.4% and the inhibition [4] was -4% (inactive). The inhibition [5] was 2.54% (inactive).
With `CC(=O)Nc1ccc2nc(-c3cccnc3)[nH]c2c1` the viability [1] was 98.6% (inactive), the viability [2] was 80.7% (inactive) and the differential viability (reversal) ([3]; H69AR cells + 2 uM doxorubicin) was -11.3% (inactive). For the same compound, the viability [3, 6] was 92%, the viability [3, 7] was 80.7% and the inhibition [4] was 3.51% (inactive). For the same compound, the inhibition [5] was 11.1% (inactive).
In the case of `COc1ccc(S(=O)(=O)N2CCN(Cc3ccc(Cl)cc3)CC2)cc1`, the viability [1] is reported as 90.7% (inactive), the viability [2] is reported as 97% (inactive) and the differential viability (reversal) ([3]; H69AR cells + 2 uM doxorubicin) is reported as 6.67% (inactive). The viability [3, 6] was 90.3%, the viability [3, 7] was 97% and the inhibition [4] was -0.4% (inactive). For the same compound, the inhibition [5] was -3.81% (inactive).
For `CCOC(=O)C1C(=O)NC(SCC(=O)Nc2nccs2)=C(C#N)C1c1ccccc1OCC` (configuration not stated), the viability [1] was 76.2% (inactive), the viability [2] was 71.3% (inactive) and the differential viability (reversal) ([3]; H69AR cells + 2 uM doxorubicin) was -1.05% (inactive). The viability [3, 6] was 72.3%, the viability [3, 7] was 71.3% and the inhibition [4] was -1.45% (inactive). For the same compound, the inhibition [5] was 7.78% (inactive).
With `O=S(=O)(NCCc1ccncc1)c1cc(Br)ccc1F` the viability [1] was 97.5% (inactive), the viability [2] was 98.2% (inactive) and the differential viability (reversal) ([3]; H69AR cells + 2 uM doxorubicin) was 13.4% (inactive). The viability [3, 6] was 84.8%, the viability [3, 7] was 98.2% and the inhibition [4] was -3.9% (inactive). The inhibition [5] was 13.5% (inactive).
For `Cc1cccc2c1nc(-c1ccccc1)n1cnnc21`, the viability [1] was 92.3% (inactive), the viability [2] was 86.7% (inactive) and the differential viability (reversal) ([3]; H69AR cells + 2 uM doxorubicin) was -8.59% (inactive). For the same compound, the viability [3, 6] was 95.3%, the viability [3, 7] was 86.7% and the inhibition [4] was 1.2% (inactive). The inhibition [5] was -6.19% (inactive).
With `CCCN(CCC)c1nc2ccccc2n2c(C)nnc12` the viability [1] was 85.3% (inactive), the viability [2] was 81.1% (inactive) and the differential viability (reversal) ([3]; H69AR cells + 2 uM doxorubicin) was -4.65% (inactive). The viability [3, 6] was 85.8%, the viability [3, 7] was 81.1% and the inhibition [4] was -1.45% (inactive). The inhibition [5] was 8.1% (inactive).
In the case of `CSC1CCCCC1(O)CSc1nc2c(cc1C#N)CCCC2` (configuration not stated), the viability [1] is reported as 75.4% (inactive), the viability [2] is reported as 92.6% (inactive) and the differential viability (reversal) ([3]; H69AR cells + 2 uM doxorubicin) is reported as -2.66% (inactive). The viability [3, 6] was 95.2%, the viability [3, 7] was 92.6% and the inhibition [4] was -0.66% (inactive). The inhibition [5] was -1.9% (inactive).
